ChEMBL document CHEMBL6134766, “Design, synthesis, and evaluation of benzhydrylpiperazine-based novel dual COX-2/5-LOX inhibitors with anti-inflammatory and anti-cancer activity” (RSC Med Chem, 2025)
Active and inactive are the calls of the source. The calls are words filed in the database; no cut-off is given here.

Assays:
Drosophila [1] = assay: Anti-cancer activity in Drosophila harboring UAS-Ras V12 mutant assessed as improvement in early pupal survivability at 10 to 50 uM, po; assay type: functional, organism-based; conditions: dose 10-50 µM
In short: (§1)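 UAS-RasV12 glial glioblastoma model (repo-GAL4/UAS-RasV12) in Drosophila, with Oregon R+ wild-type flies as control. Flies reared at 24 ± 1 °C on standard corn food containing compound at 10 or 50 μM. Percent of animals at each developmental stage (third instar larva, pupa) scored. Significance by Tukey's multiple comparisons test.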

[2] = Half life in male Wistar rat at 10 mg/kg, po measured up to 24 hrs by HPLC analysis; assay type: ADME, organism-based; conditions: in vivo
In short: (§2)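 Overnight-fasted male Wistar rats, 200–250 g, single 10 mg kg−1 p.o. in 0.3% sodium CMC; blood at 0, 0.5, 1, 2, 4, 8, 16, 24 h into heparin tubes; plasma MeOH-extracted, HPLC (MeOH:H2O 85:15, 254 nm) against calibration curve; extravascular non-compartmental analysis; mean ± SD (n = 3).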

[3] = Tmax in male Wistar rat at 10 mg/kg, po measured up to 24 hrs by HPLC analysis; assay type: ADME, organism-based; conditions: in vivo; in short: as §2
Rattus norvegicus [4] = assay: Anti-inflammatory activity in arachidonic acid-induced paw edema Wistar rat model assessed as swelling thickness of paw at 10 mg/kg, po measured after 1 hr by digital vernier caliper (reference value: 6.51 +/- 0.37 millimeter); assay type: functional
Drosophila [5] = assay: Toxicity in wild-type Drosophila assessed as eclosion rate at 100 uM, po via food to female and male flies and measured in F1 generation flies after 15 days; assay type: organism-based; conditions: in vivo, 360 h, time 15 day
In short: (§3)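 Ten virgin female and male Oregon R+ flies crossed on food containing compound (1, 10, 50, 100 or 200 μM), held at 24 ± 1 °C; F1 generation followed 15 days; percent eclosion versus untreated controls; Dunnett's multiple comparisons.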

[6] = Toxicity in fasting Wistar rat assessed as ulcer score at 10 mg/kg, po via gavage treated for 3 days consecutively by H and E staining based analysis (reference value: 0); assay type: organism-based; conditions: in vivo, 72 h, time 3 day
In short: (§4)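 Fasted rats, n = 6/group, gavaged once daily for 3 days in 0.3% Na CMC (vehicle control 0.3% CMC); killed under anaesthesia 6 h after day-3 dose; stomachs saline-washed, mucosa examined with hand lens; ulcer score, index and % ulceration by reported scoring; some stomachs formalin-fixed, H&E stained.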

Drosophila [7] = assay: Toxicity in wild-type Drosophila assessed as reduction in eclosion rate at 100 uM, po via food to female and male flies and measured in F1 generation flies after 15 days; assay type: organism-based; parameters: scale not given: the % may be the effect or the level left; conditions: in vivo, 360 h, time 15 day; in short: as §3
Drosophila [8] = assay: Anti-cancer activity in Drosophila harboring UAS-Ras V12 mutant assessed as improvement in larval development to pupal transition at 10 to 50 uM, po; assay type: functional, organism-based; conditions: dose 10-50 µM; in short: as §1
Rattus norvegicus [9] = assay: Cardio-protective activity in ISO-treated Wistar rat assessed as decrease in serum CK-MB level at 20 mg/kg, po; assay type: functional, organism-based
In short: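 Rats (n = 6/group) given ISO 100 mg kg−1 s.c., then oral test compound in 0.3% CMC; vehicle controls. Retro-orbital blood, serum separated at 4000 rpm, 4 °C, 10 min; LDH and CK-MB by commercial kits; mean ± SD.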

[10] = Toxicity in fasting Wistar rat assessed as ulceration at 5 mg/kg, po via gavage treated for 3 days consecutively by H and E staining based analysis (reference value: 0 %); assay type: organism-based; conditions: in vivo, 72 h, time 3 day; in short: as §4
Rattus norvegicus [11] = assay: Anti-inflammatory activity in carrageenan-induced paw edema Wistar rat model assessed as swelling thickness of paw at 5 mg/kg, po measured after 2 hrs by digital vernier caliper (reference value: 8.65 +/- 0.53 millimeter); assay type: functional
Rattus norvegicus [12] = assay: Anti-inflammatory activity in Wistar rat assessed as reduction in ADP/collagen-induced platelet aggregation at 20 mg/kg, po; assay type: functional, organism-based
In short: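 Platelet-rich plasma from treated rats (n = 6/group) adjusted to 4 × 10^8 platelets per ml in Tyrode's buffer. Absorbance read at 570 nm, then aggregation induced with ADP plus 5 μg ml−1 collagen. Plates incubated 5 min at 37 °C with shaking and absorbance re-read at 570 nm. Percent aggregation derived from the absorbance change.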

[13] = Toxicity in wild-type Drosophila assessed as lethal dose administered orally via food to female and male flies and measured in F1 generation flies after 15 days; assay type: organism-based; conditions: both, in vivo, route po, time 15 day, read-out: LD50
In short: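 Wild-type Oregon R+ flies (10 virgin females and males) were crossed on standard food containing 1, 10, 50, 100 or 200 μM compound and kept at 24 ± 1 °C. The F1 generation was followed for 15 days, scoring percent adult eclosion against an untreated control. LD50 was derived from the eclosion data, with Dunnett's test.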

[14] = target: T1, Prostaglandin G/H synthase 1 (Ovis aries, UniProt P05979); assay: Inhibition of ovine COX-1 using arachidonic acid as substrate in presence of hemin by TMPD reagent-based colorimetry
T1 sequence (P05979 whole entry): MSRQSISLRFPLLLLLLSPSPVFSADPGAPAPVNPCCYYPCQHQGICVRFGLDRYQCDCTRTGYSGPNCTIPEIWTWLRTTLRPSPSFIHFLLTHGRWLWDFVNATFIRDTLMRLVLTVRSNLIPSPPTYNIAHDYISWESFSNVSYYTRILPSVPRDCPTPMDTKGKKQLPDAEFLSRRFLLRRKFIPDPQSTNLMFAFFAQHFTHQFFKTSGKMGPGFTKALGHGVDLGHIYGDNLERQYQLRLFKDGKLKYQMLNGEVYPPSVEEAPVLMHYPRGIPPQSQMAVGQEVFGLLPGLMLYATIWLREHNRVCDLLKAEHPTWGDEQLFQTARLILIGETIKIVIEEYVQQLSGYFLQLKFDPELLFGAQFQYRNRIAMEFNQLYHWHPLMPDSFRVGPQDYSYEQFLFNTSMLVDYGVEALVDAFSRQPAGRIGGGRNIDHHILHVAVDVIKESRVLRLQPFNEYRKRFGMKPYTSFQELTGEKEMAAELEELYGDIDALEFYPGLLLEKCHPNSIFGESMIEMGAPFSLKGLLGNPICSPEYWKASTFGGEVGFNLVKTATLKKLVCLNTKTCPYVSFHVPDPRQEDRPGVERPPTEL

Rattus norvegicus [15] = assay: Anti-inflammatory activity in carrageenan-induced paw edema Wistar rat model assessed as swelling thickness of paw at 5 mg/kg, po measured after 6 hrs by digital vernier caliper (reference value: 8.33 +/- 0.42 millimeter); assay type: functional
Rattus norvegicus [16] = assay: Anti-inflammatory activity in carrageenan-induced paw edema Wistar rat model assessed as swelling thickness of paw at 20 mg/kg, po measured after 3 hrs by digital vernier caliper (reference value: 8.56 +/- 0.45 millimeter); assay type: functional
Rattus norvegicus [17] = assay: Anti-inflammatory activity in arachidonic acid-induced paw edema Wistar rat model assessed as protection against swelling thickness of paw at 5 mg/kg, po measured after 1 hr by digital vernier caliper (reference value: 0 %); assay type: functional
A549 = assay: Cytotoxicity against human A549 cells assessed as growth inhibition incubated for 48 hrs by SRB assay; conditions: A549, 48 h
Drosophila [18] = assay: Toxicity in wild-type Drosophila assessed as reduction in eclosion rate at 200 uM, po via food to female and male flies and measured in F1 generation flies after 15 days; assay type: organism-based; parameters: scale not given: the % may be the effect or the level left; conditions: in vivo, 360 h, time 15 day; in short: as §3

Clc1ccc(-c2nnc(CN3CCN(C(c4ccccc4)c4ccc(Cl)cc4)CC3)o2)cc1 (centres undefined)
Activity (Drosophila [1]): Active
half-life [2]: 2.11 h
Tmax [3]: 3 h
Activity (Rattus norvegicus [4]): 2.01 mm
Activity (Drosophila [5]): < 50%
Activity [6]: 0.02
Activity (Drosophila [7]): 41%
Activity (Drosophila [8]): Active
Activity (Rattus norvegicus [9]): Active
Activity [10]: 0%
Activity (Rattus norvegicus [11]): 5.63 mm
Activity (Rattus norvegicus [12]): Active
LC50 at 360 h [13]: 100 µM
IC50 [14]: 34.1 µM
Activity (Rattus norvegicus [15]): 4.14 mm
Activity (Rattus norvegicus [16]): 3.41 mm
Activity (Rattus norvegicus [17]): 56.12%
GI50 (A549): 0.731 µM
Activity (Drosophila [18]): 24%

O=[N+]([O-])c1ccc(-c2nnc(CN3CCN(C(c4ccccc4)c4ccc(Cl)cc4)CC3)o2)cc1 (centres undefined)
Activity (Rattus norvegicus [4]): 2.3 mm
Activity [6]: 0.031
Activity (Rattus norvegicus [9]): Active
Activity [10]: 0.667%
Activity (Rattus norvegicus [11]): 5.25 mm
Activity (Rattus norvegicus [12]): Active
IC50 [14]: 41.1 µM
Activity (Rattus norvegicus [15]): 4.14 mm
Activity (Rattus norvegicus [16]): 4.54 mm
Activity (Rattus norvegicus [17]): 55.22%
